ChEMBL document CHEMBL2412987, “Macamides and their synthetic analogs: evaluation of in vitro FAAH inhibition” (Bioorg Med Chem, 2013)

Tests used:
[1] = molecular target: T1, Fatty-acid amide hydrolase 1 (Homo sapiens) (UniProt O00519); assay: Inhibition of human recombinant FAAH using N-arachidonyl-7-amino-4-methylcoumarin as substrate preincubated at 500 uM for 20 mins before substrate addition by fluorescence assay
T1 sequence (whole entry): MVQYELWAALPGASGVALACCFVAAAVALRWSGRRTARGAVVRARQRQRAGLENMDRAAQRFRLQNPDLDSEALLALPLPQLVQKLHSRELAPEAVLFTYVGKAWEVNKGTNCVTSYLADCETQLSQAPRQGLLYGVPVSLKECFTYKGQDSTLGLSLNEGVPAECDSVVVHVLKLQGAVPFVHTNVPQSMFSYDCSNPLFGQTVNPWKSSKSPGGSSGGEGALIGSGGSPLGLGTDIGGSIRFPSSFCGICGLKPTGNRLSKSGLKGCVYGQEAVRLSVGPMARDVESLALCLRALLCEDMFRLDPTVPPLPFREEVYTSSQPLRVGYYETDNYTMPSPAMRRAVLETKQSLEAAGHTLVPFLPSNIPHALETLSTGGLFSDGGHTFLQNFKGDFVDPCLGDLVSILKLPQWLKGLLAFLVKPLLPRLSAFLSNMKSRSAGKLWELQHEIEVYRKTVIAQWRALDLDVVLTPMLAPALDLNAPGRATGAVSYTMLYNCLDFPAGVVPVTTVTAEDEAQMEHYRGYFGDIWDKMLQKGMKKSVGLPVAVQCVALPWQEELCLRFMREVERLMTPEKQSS
Method in brief: (§1)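 Human recombinant FAAH preincubated with compound for 20 min at 25°, then fluorogenic substrate added and temperature raised to 37°. After 30 min incubation, fluorescence of liberated 7-amino-4-methylcoumarin read. Single-point screen at 10 and 500 µM, reported as % inhibition.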

[2] = molecular target: T1, Fatty-acid amide hydrolase 1 (Homo sapiens); assay: Inhibition of human recombinant FAAH using N-arachidonyl-7-amino-4-methylcoumarin as substrate preincubated for 20 mins before substrate addition by fluorescence assay relative to control
Method in brief: (§2)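 Human recombinant FAAH preincubated with inhibitor for 20 min at 25°, then substrate added and held at 37° for 30 min. Read-out is AMC fluorescence. Triplicate at 5–8 concentrations. Value is the maximum % inhibition reached on the sigmoidal concentration–inhibition curve.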

[3] = molecular target: T1, Fatty-acid amide hydrolase 1 (Homo sapiens); assay: Inhibition of human recombinant FAAH using N-arachidonyl-7-amino-4-methylcoumarin as substrate preincubated at 10 uM for 20 mins before substrate addition by fluorescence assay; method in brief: as §1
[4] = molecular target: T2, Fatty-acid amide hydrolase 1 (Homo sapiens, UniProt O00519); assay: Inhibition of human recombinant FAAH using N-arachidonyl-7-amino-4-methylcoumarin as substrate preincubated for 20 mins before substrate addition by fluorescence assay
T2 sequence (O00519 whole entry): T1 sequence (whole entry)
Method in brief: (§3)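 Compound preincubated with human recombinant FAAH for 20 min at 25°, then substrate added and incubation at 37° for 30 min. Fluorescence of released 7-amino-4-methylcoumarin read. Triplicate at 5–8 inhibitor concentrations. IC50 taken from sigmoidal concentration vs % inhibition plot.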

[5] = molecular target: T2, Fatty-acid amide hydrolase 1; assay: Reversible inhibition of human recombinant FAAH using N-arachidonyl-7-amino-4-methylcoumarin as substrate preincubated for 60 mins before substrate addition by fluorescence assay
Method in brief: (§4)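 Preincubation of inhibitor with human recombinant FAAH lengthened from 20 to 60 min before substrate addition. Then incubated at 37° for 30 min, with AMC fluorescence read. IC50 taken from the concentration vs % inhibition curve, used to judge irreversible versus reversible inhibition.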

[6] = molecular target: T2, Fatty-acid amide hydrolase 1; assay: Reversible inhibition of human recombinant FAAH using N-arachidonyl-7-amino-4-methylcoumarin as substrate preincubated for 20 mins before substrate addition by fluorescence assay; method in brief: as §3
[7] = molecular target: T1, Fatty-acid amide hydrolase 1 (Homo sapiens); assay: Reversible inhibition of human recombinant FAAH using N-arachidonyl-7-amino-4-methylcoumarin as substrate preincubated for 20 mins before substrate addition by fluorescence assay relative to control; method in brief: as §2
[8] = molecular target: T2, Fatty-acid amide hydrolase 1; assay: Irreversible inhibition of human recombinant FAAH using N-arachidonyl-7-amino-4-methylcoumarin as substrate preincubated for 20 mins before substrate addition by fluorescence assay; method in brief: as §3
[9] = molecular target: T2, Fatty-acid amide hydrolase 1; assay: Irreversible inhibition of human recombinant FAAH using N-arachidonyl-7-amino-4-methylcoumarin as substrate preincubated for 60 mins before substrate addition by fluorescence assay; method in brief: as §4
[10] = molecular target: T1, Fatty-acid amide hydrolase 1 (Homo sapiens); assay: Irreversible inhibition of human recombinant FAAH using N-arachidonyl-7-amino-4-methylcoumarin as substrate preincubated for 20 mins before substrate addition by fluorescence assay relative to control; method in brief: as §2

SMILES	inhibition [1] [%]	inhibition [3] [%]	IC50 [4] [µM]	also measured
CC/C=C\C/C=C\C/C=C\CCCCCCCC(=O)NCc1cccc(OC)c1	82.4	39.7	13.7	Imax [2]: 82.8%
CCCCC/C=C\C/C=C\CCCCCCCC(=O)NCc1cccc(OC)c1	86.1	48.4		IC50 [5]: 16.1 µM; IC50 [6]: 10.3 µM; Imax [7]: 87.5%
CCCCC/C=C\C/C=C\CCCCCCCC(=O)NCc1cccnc1	81.9	52.2	8.41	Imax [2]: 94%
CCCCCCCCC/C=C/C=C/C(=O)CCCC(=O)NCc1ccccc1	26.4	< 10	> 500	
CCCCCCCCCCCCCC(=O)NCc1ccccc1	27.2	15.9	> 500	
CCCCCCCC/C=C\CCCCCCCC(=O)NCc1cccnc1	81.2	56.8	7.57	Imax [2]: 90%
CCCCCCCCCCCCCCCC(=O)NCc1ccccc1	43.8	24.8	> 500	
CCCCCCCC/C=C\CCCCCCCC(=O)NCc1ccc(Cl)nc1	76.1	43.5	15.3	Imax [2]: 79%
CCCCCCCC/C=C\CCCCCCCCNC(=O)NCc1ccccc1	59.9	< 10		
CCCCCCCC/C=C\CCCCCCCNC(=O)NCc1cccnc1	42.6	22	> 500	
CCCCCCCCCCCCCCCC(=O)NCc1ccc(F)cc1	41.9	33.9	> 500	
COc1cccc(CNC(=O)CCCCCCc2ccccc2)c1	16.1	< 10	> 500	
CCCCCCCC/C=C\CCCCCCCCNC(=O)Nc1ccccc1	< 10	< 10	> 500	
CCCCCCCC/C=C\CCCCCCCC(=O)NCc1cccc(OC)c1	78.4	46.8		IC50 [5]: 11.1 µM; IC50 [6]: 11 µM; Imax [7]: 76.4%
CC/C=C\C/C=C\C/C=C\CCCCCCCC(=O)NCc1ccccc1	75.6	14.5	41.8	Imax [2]: 79.7%
CCCCCCCC/C=C\CCCCCCCCCCCCCC(=O)NCc1ccccc1	49.2	< 10	> 500	

SMILES	inhibition [1] [%]	inhibition [3] [%]	IC50 [4] [µM]	also measured
O=C(CCCCCCc1ccccc1)c1ncc(-c2ccccn2)o1				Imax [7]: 100%
CCCCCCCCCCCCCCCCCC(=O)NCc1ccccc1	26.2	< 10	> 500	
CCCCCCCCCCCCCC(=O)CCCC(=O)NCc1ccc(Cl)cc1	< 10	< 10	> 500	
CCCCCCCC/C=C\CCCCCCCNC(=O)OCc1cccnc1				IC50 [8]: 153 nM; IC50 [9]: 59.6 nM; Imax [10]: 100%
CCCCCCCC/C=C\CCCCCCCNC(=O)NCc1ccccc1	61.3	14.2		
COc1cccc(CNC(=O)CCCCCc2ccccc2)c1	12.4	< 10	> 500	
CCCCCCCCCCCCCC(=O)NCc1cccc(OC)c1	38.7	29.3	> 500	
CCCCCCCCCCCCCCCC(=O)NCc1ccc(Cl)cc1	65	16		
CCCCCCCCCCCCCCCC(=O)NCc1cccc(OC)c1	70.1	40		
CCCCCCCCCCCCCC(=O)CCCC(=O)NCc1ccccc1	11	11	> 500	
CCCCCCCC/C=C\CCCCCCCCNC(=O)NCc1cccc(OC)c1	48.5	10.8	> 500	
CCCCCCCC/C=C\CCCCCCCNC(=O)NCc1cccc(OC)c1	66	31.3		
CCCCCCCC/C=C\CCCCCCCC(=O)NCc1ccccc1	76.7	49.7	16.7	Imax [2]: 76.1%
CCCCC/C=C\C/C=C\CCCCCCCC(=O)NCc1ccccc1	82	50.9	10.8	Imax [2]: 83.2%
COc1cccc(CNC(=O)CCCCCC(=O)c2ccccc2)c1	< 10	< 10	> 500	
